Compound activity: PubChem, several laboratories
M1 antag: antagonists of rat M1 muscarinic receptor; B-score at 10 µM; 64,000 tested, 3.4% active; CHO-M1 cells, Fluo-4 calcium, ACh EC80 antagonist mode; active compounds read low; Muscarinic acetylcholine receptor M1 (Rattus norvegicus), P08482;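 active means calcium fluorescence response, raw or row-and-column corrected B-score, differing from the plate sample mean either way at a set confidence level, mostly lower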
S1P3 agonist: human S1P3 receptor agonists, primary screen, cell-based, primary and confirmation, NFAT-BLA reporter | Sphingosine 1-phosphate receptor 3 (Homo sapiens), Q99500 | S1P3 NFAT-BLA reporter cells, agonism, FRET ratio; relative to 1 µM S1P, basal subtracted | activation, % at 4.5 µM | 60,000 tested, 0.1% active;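 active means activation above the screen-wide mean plus 3 SD, cut at about 4.5% in these data, passing the limit was not always enough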
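Assay system: stable CHO line with human S1P3, Gα16, NFAT-BLA reporter; Detection: FRET β-lactamase substrate fluorescence, excitation 405 nm, 460/535 nm emission ratio, background-subtracted; Read-out: percent activation versus median 1 µM S1P response, basal-subtracted, per plate; Incubation: cells plated overnight, compound 4 h 37 °C, substrate 2 h RT.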
S1P1 ag pot: S1P1 agonists and agonism potentiators, primary screen, cell-based, primary and confirmation screens, CRE-bla reporter | 56,000 tested, 0.57% active | activation, % at 9.5 µM | Sphingosine 1-phosphate receptor 1 (Homo sapiens), P21453 | S1P1 CRE-bla cells, forskolin, beta-lactamase FRET, potentiator mode; S1P1 agonist co-added at EC20, 2 nM; 100% = saturating reference agonist, 0% = basal;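 active means activation above a cutoff set at the mean activation of all tested compounds plus 3 SD, cut at about 54% in these data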;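 further: forskolin at 4 µM as EC80 and the EC20 agonist is SEW2871; 100% = SEW2871 at its EC100 plus forskolin at EC80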
Target sequence (P21453 whole entry, looked up): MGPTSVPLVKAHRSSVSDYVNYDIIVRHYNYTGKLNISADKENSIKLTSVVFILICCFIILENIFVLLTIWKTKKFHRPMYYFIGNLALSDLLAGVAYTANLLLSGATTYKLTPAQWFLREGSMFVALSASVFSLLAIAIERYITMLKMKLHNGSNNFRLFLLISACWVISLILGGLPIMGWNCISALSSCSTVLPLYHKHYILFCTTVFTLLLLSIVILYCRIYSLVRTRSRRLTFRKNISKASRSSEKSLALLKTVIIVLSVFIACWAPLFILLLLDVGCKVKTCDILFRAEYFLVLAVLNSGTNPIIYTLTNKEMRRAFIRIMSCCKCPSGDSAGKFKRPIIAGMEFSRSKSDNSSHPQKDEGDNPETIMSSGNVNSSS
M1 ag: M1 muscarinic receptor agonists, primary screen, CHO-M1 cells, Fluo-4 calcium, agonist mode; Muscarinic acetylcholine receptor M1; Fluo-4 calcium fluorescence; active compounds read high; B-score at 10 µM; 64,000 tested, 3% active; AID 626, 2007;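 active means fluorescence rise, raw or as B-score row- and column-corrected plate score, outside the 99.7% band of its plate's samples, either direction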
D1 allo mod: D1 CRE-luciferase signal change, two-sided – cell-based, HEK293 D1, dopamine EC30, D1 allosteric modulator project, primary screen | dopamine EC30 potentiation; actives deviate in either direction | 58,000 tested, 5.9% active | D(1A) dopamine receptor (Homo sapiens), P21728 | B-score at 10 µM;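 active means luminescence count or its row- and column-corrected plate score outside the 99.7% band of the plate's sample wells, on either side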
M1 antag conf: rat M1 muscarinic receptor antagonists, confirmation, CHO cells, Fluo-4 calcium, duplicate. calcium response (max-min fluorescence) at 10 µM. ACh EC80 antagonism; active compounds read low. shares compounds with M1 antag. 1,700 tested, 43% active;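 active means calcium response below the same-plate mean of wells given acetylcholine alone at its 80%-effect dose, minus 3 SD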;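 further: raw fluorescence intensity difference in arbitrary instrument units and not normalized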
mGluR4 antag: human mGluR4 response to M1 antagonist hits, M1 allosteric modulator project, cell-based, antagonist mode, secondary assay 1; shares compounds with M1 antag; AID 678, 2007; 1,700 tested, 0.9% active; CHO-mGluR4 calcium flux, Fluo-4 fluorescence, glutamate EC80; active compounds read low; fluorescence response (max-min) at 10 µM;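 active means fluorescence response below the plate's average for near-maximal glutamate wells, less 3 SD of those wells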;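 further: raw unnormalized fluorescence span taken in the window right after glutamate addition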
Active calls of the source: *. Hits are enriched below; roughly 11% of the tested compounds scored in any of these assays.

Results for CC(C)CCn1c(Br)nc2c1c(=O)n(CC(N)=O)c(=O)n2C ?
M1 antag: 0.4; S1P3 agonist: 0; S1P1 ag pot: 27; M1 ag: 0.4; D1 allo mod: -0.4

What do the screens show for `CCOc1ccc2nc(NC3=NCN(Cc4ccco4)CN3)nc(C)c2c1`?
M1 antag: -0.023; S1P3 agonist: -1; S1P1 ag pot: -4; M1 ag: -0.58; D1 allo mod: 0.016

What do the screens show for `Cc1ccc(C(=O)CC2(O)C(=O)N(C)c3ccc(Br)cc32)c(C)c1` (centres undefined)?
M1 antag: -2.2*; S1P3 agonist: -2; S1P1 ag pot: 9; M1 ag: -0.38; D1 allo mod: -0.16; M1 antag conf: 642; mGluR4 antag: 186

Results for COc1ccc(C2C3C(=O)N(Cc4ccccc4)C(=O)C3ON2c2ccccc2)c(OC)c1OC (centres undefined) ?
M1 antag: -2.9*; S1P3 agonist: -1; S1P1 ag pot: 10; M1 ag: 0.26; D1 allo mod: -0.0021; M1 antag conf: 654; mGluR4 antag: 188

Results for O=C(CCN1CCc2ccccc2C1)c1ccc2c(c1)OCCO2 ?
M1 antag: -5.7*; S1P3 agonist: 0; S1P1 ag pot: 42; M1 ag: -0.17; D1 allo mod: -1.1; M1 antag conf: 487*; mGluR4 antag: 254

Results for CCC(C)NC(=O)C1=C(C)C(=O)OC12CCC(C)CC2 (centres undefined) ?
M1 antag: 0.64; S1P3 agonist: 0; S1P1 ag pot: -6; M1 ag: -0.66; D1 allo mod: -0.3

What do the screens show for `COc1cc(-c2nnc3sc(-c4cccnc4)nn23)cc(OC)c1OC`?
M1 antag: -0.59; S1P3 agonist: -1; S1P1 ag pot: -19; M1 ag: 0.99; D1 allo mod: 1.5

How did Cn1c(=O)c2c(nc(SCCN3CCCCC3)n2Cc2ccc(Cl)cc2)n(C)c1=O do in these assays?
M1 antag: -7.8*; S1P3 agonist: -4; S1P1 ag pot: 16; M1 ag: -0.88; D1 allo mod: 0.75; M1 antag conf: 87*; mGluR4 antag: 248

Results for CC(C)(C)N(Cc1ccccc1)C(=O)c1ccc2c(c1)OCCO2 ?
M1 antag: -1.8*; S1P3 agonist: 0; S1P1 ag pot: -4; M1 ag: 0.059; D1 allo mod: -0.055; M1 antag conf: 483; mGluR4 antag: 204

How did COc1cc(OC)cc(C(=O)Nc2cccc(N3CCCC3)c2)c1 do in these assays?
M1 antag: 0.49; S1P3 agonist: -1; S1P1 ag pot: 12; M1 ag: -0.0085; D1 allo mod: -0.66

Results for O=c1c2[nH]c3ccccc3c2ncn1CCN1CCNCC1 ?
M1 antag: -3.1*; S1P3 agonist: -1; S1P1 ag pot: -2; M1 ag: 0.2; D1 allo mod: 0.2; M1 antag conf: 719; mGluR4 antag: 230

What do the screens show for `CCN(CC)C(=O)COc1ccc(-c2nnc(N3CCCCC3)c3ccccc23)cc1`?
M1 antag: -2.9*; S1P3 agonist: -1; S1P1 ag pot: -1; M1 ag: -0.33; D1 allo mod: -0.59; M1 antag conf: 531*; mGluR4 antag: 181

What do the screens show for `O=C(Nc1ccc2snnc2c1)N1CCN(c2ccccc2)CC1`?
M1 antag: -0.54; M1 ag: 0.068; D1 allo mod: -1.3

How did O=C(CC1Oc2ccccc2NC1=O)NC1CC1 (centres undefined) do in these assays?
M1 antag: -3.9*; S1P3 agonist: 0; S1P1 ag pot: -22; M1 ag: 0.38; D1 allo mod: -0.33; M1 antag conf: 552; mGluR4 antag: 196

How did CCC(C)N(CCNC(=O)CC1Oc2ccccc2NC1=O)C1CCCCC1 (centres undefined) do in these assays?
M1 antag: -11*; S1P3 agonist: -1; S1P1 ag pot: -6; M1 ag: -0.093; D1 allo mod: -1.7; M1 antag conf: 61*; mGluR4 antag: 229

What do the screens show for `COc1cc2[nH]c3c(=O)n(CCN(C(C)C)C(C)C)cnc3c2cc1OC`?
M1 antag: -4.6*; S1P3 agonist: -2; S1P1 ag pot: -18; M1 ag: 0.72; D1 allo mod: -1.3; M1 antag conf: 542; mGluR4 antag: 171

What do the screens show for `CC(C)=CC/C=C1\CCC(C(=O)O)C(C(=O)O)C1` (centres undefined)?
M1 antag: -14*; S1P3 agonist: -1; S1P1 ag pot: -1; M1 ag: -0.14; D1 allo mod: -1.1; M1 antag conf: 671; mGluR4 antag: 227

What do the screens show for `Cn1c(=O)c2c(nc(Sc3ncccn3)n2Cc2ccc(Cl)cc2)n(C)c1=O`?
M1 antag: 0.2; S1P3 agonist: 1; S1P1 ag pot: 0; M1 ag: -0.99; D1 allo mod: -0.39

What do the screens show for `CC(C)N1CCc2c(sc(N)c2C#N)C1`?
M1 antag: 0.084; S1P3 agonist: -2; S1P1 ag pot: -10; M1 ag: 13; D1 allo mod: -0.38

How did C=C(C)C1CC=C(CN2CCC(C(=O)OCC)CC2)CC1 (centres undefined) do in these assays?
M1 antag: -3.7*; S1P3 agonist: -1; S1P1 ag pot: -9; M1 ag: 4.2; D1 allo mod: -1; M1 antag conf: 422*; mGluR4 antag: 238

What do the screens show for `O=c1[nH]c2cc3c(cc2cc1CN(CC1CCCO1)S(=O)(=O)c1ccc(Cl)cc1)OCCO3` (centres undefined)?
M1 antag: -4.2*; S1P3 agonist: -1; S1P1 ag pot: -8; M1 ag: 0.013; M1 antag conf: 614; mGluR4 antag: 269

How did O=C(OCc1nnc(-c2ccccc2)o1)c1ccc2c(c1)OCCO2 do in these assays?
M1 antag: -1.5; S1P3 agonist: 0; S1P1 ag pot: 4; M1 ag: -0.87; D1 allo mod: 1.2

How did COc1cc(-c2nnc(SCc3cccnc3)n2C)cc(OC)c1O do in these assays?
M1 antag: 0.39; S1P3 agonist: -1; S1P1 ag pot: -7; M1 ag: 0.5; D1 allo mod: -0.14

What do the screens show for `Nc1nnc(-c2ccco2)s1`?
M1 antag: -0.36; S1P3 agonist: 0; S1P1 ag pot: -15; M1 ag: 0.16; D1 allo mod: 0.75
